The source made the active and inactive calls. The calls are words filed in the database; no cut-off is given here.
Key:
[1] = target: T1, Protein-serine O-palmitoleoyltransferase porcupine (Mus musculus, UniProt Q9JJJ7); experiment: Inhibition of porcupine-mediated Wnt signalling in mouse L cells after 24 hrs by SuperTopflash reporter assay; format: cell-based
T1 sequence (Q9JJJ7 whole entry): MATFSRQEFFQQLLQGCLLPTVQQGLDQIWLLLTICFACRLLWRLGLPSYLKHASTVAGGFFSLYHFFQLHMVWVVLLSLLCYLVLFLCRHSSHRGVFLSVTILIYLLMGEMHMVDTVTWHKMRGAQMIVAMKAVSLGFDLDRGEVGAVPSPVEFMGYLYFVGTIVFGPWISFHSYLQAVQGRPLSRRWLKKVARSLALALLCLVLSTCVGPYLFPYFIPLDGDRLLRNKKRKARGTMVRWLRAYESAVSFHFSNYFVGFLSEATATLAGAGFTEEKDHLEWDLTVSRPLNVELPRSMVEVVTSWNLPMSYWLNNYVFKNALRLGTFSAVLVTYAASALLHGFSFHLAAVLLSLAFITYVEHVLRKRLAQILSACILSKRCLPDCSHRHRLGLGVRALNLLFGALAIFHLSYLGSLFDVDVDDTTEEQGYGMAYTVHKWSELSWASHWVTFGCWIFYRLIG

Danio rerio [2] = experiment: In vivo inhibition of porcupine in zebrafish embryos assessed as inhibition of Wnt/beta-casein-mediated posterior axis formation at 1 to 5 uM applied in aquarium water by mCherry-based reporter gene assay; format: functional, organism-based; settings: in the assay text read “beta-catenin” for “beta-casein”
Method in brief: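 Zebrafish embryos carrying an mCherry-based Wnt/β-catenin signaling reporter were exposed to increasing concentrations of compound in the aquarium water. Whole-animal fluorescence intensity was quantified, and posterior axis formation was scored.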

[3] = target: T2, Protein-serine O-palmitoleoyltransferase porcupine (Mus musculus) (UniProt Q9JJJ7); experiment: Inhibition of porcupine in E11.5 mouse embryo kidney assessed as inhibition of Wnt-mediated branching morphogenesis at 10 to 50 nM measured every 24 hrs by fluorescent stereoscopic analysis relative to control
T2 sequence (whole entry): T1 sequence (Q9JJJ7 whole entry)
Method in brief: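 Kidneys from E11.5 Hoxb7Cre;RosaTomato mouse embryos were cultured at the air/media interface in media containing 1 nM to 1 μM compound, with DMSO controls. Media was replaced and fluorescent stereoscope images were taken every 24 h. The read-out was the fold increase in ureteric bud tip number from 0 to 48 h, compared by Student t test.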

Danio rerio [4] = experiment: In vivo inhibition of porcupine in juveline stage of zebrafish assessed as inhibition of Wnt-mediated tail fin regeneration at 5 uM; format: functional, organism-based
[5] = Half life in ICR/CD-1 mouse liver S9 fraction at 2 uM by LC-MS/MS analysis; format: ADME, subcellular
[6] = Half life in rat plasma at 2 uM; format: ADME, cell-free
[7] = Half life in mouse plasma at 2 uM; format: ADME, cell-free
[8] = target: T3, Protein-serine O-palmitoleoyltransferase porcupine (Homo sapiens) (UniProt Q9H237); experiment: Inhibition of porcupine-mediated phosphorylation of dishevelled 2 in HEK293 cells at 2.5 uM; format: cell-based
T3 sequence (whole entry): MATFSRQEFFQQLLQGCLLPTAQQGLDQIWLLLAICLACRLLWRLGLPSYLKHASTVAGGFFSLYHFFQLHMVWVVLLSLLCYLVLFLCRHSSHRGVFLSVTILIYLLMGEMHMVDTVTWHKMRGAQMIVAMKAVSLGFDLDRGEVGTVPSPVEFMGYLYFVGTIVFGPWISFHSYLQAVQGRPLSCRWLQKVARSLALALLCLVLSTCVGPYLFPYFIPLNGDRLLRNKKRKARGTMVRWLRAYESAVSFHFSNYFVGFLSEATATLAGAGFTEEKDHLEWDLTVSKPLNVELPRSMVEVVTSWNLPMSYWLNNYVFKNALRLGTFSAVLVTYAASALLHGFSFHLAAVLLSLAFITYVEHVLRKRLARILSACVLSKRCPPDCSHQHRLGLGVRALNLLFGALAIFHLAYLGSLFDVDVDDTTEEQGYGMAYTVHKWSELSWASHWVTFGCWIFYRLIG

Row | SMILES | EC50 [1] [nM] | also measured
1 | COc1ccc2nc(NC(=O)CSc3nc4c(c(=O)n3-c3ccccc3OC)SCC4)sc2c1 | 50 | 
2 | COc1ccc2nc(NC(=O)CNC(=O)c3nn(-c4ccccc4OC)c(=O)c4ccccc34)sc2c1 | 90 | 
3 | O=C(CSc1nc2c(c(=O)n1-c1ccccc1)SCC2)Nc1ccc(-c2ccsc2)cn1 | 2 | 
4 | COc1ccc(-n2nc(C(=O)NCC(=O)Nc3nc4ccc(C)cc4s3)c3ccccc3c2=O)cc1 | 25 | 
5 | Cc1ccc2nc(NC(=O)CSc3nc4c(c(=O)n3C)SC(C)C4)sc2c1 (stereo not drawn) | 15 | 
6 | COc1ccc2nc(NC(=O)CSc3nc4c(c(=O)n3-c3ccc(F)cc3)SCC4)sc2c1 | 250 | 
7 | COc1ccc2nc(NC(=O)CNC(=O)c3nn(-c4ccccc4)c(=O)c4ccccc34)sc2c1 | 210 | 
8 | COc1ccc(-n2nc(C(=O)NCC(=O)Nc3nc4ccccc4s3)c3ccccc3c2=O)cc1 | 25000 | 
9 | CN(C)c1ccc(NC(=O)CSc2nc3c(c(=O)n2-c2ccccc2)SCC3)cc1 | > 1000 | 
10 | O=C(CSc1nc2c(c(=O)n1-c1ccccc1)SCC2)Nc1ccc(-c2ccccc2)cc1 | 0.75 | 
11 | O=C(CSc1nc2c(c(=O)n1-c1ccccc1)SCC2)Nc1ccccc1-c1ccccc1 | > 5000 | 
12 | CCn1c(SCC(=O)Nc2nc3ccccc3s2)nc2c(c1=O)SC(C)C2 (stereo not drawn) | 4000 | 
13 | O=C(CSc1nc2c(c(=O)n1-c1ccccc1)SCC2)Nc1nc2ccc(C(F)(F)F)cc2s1 | 40 | 
14 | COc1ccc(-n2c(SCC(=O)Nc3nc4ccc(Cl)cc4s3)nc3c(c2=O)SCC3)cc1 | 35 | 
15 | O=C(CSc1nc2c(c(=O)n1-c1ccccc1)SCC2)Nc1ccc(-c2cncnc2)cn1 | 5.5 | inhibition (Danio rerio [2]): inactive
16 | COc1ccc2nc(NC(=O)CSc3nc4c(c(=O)n3-c3ccccc3)SCC4)ccc2c1 | 580 | 
17 | O=C(CNC(=O)c1nn(-c2ccc(F)cc2)c(=O)c2ccccc12)Nc1nc2ccc(C(F)(F)F)cc2s1 | 90 | 
18 | O=C(CSc1nc2c(c(=O)n1-c1ccccc1)SCC2)Nc1ncc(-c2ccoc2)cn1 | 1.5 | 
19 | COc1ccccc1-n1c(SCC(=O)Nc2nc3ccc(C)cc3s2)nc2c(c1=O)SCC2 | 25 | 
20 | O=C(CSc1nc2c(c(=O)n1-c1ccccc1)SCC2)Nc1ccc(N2CCCCC2)cc1 | 30 | 
21 | O=C(CSc1nc2c(c(=O)n1-c1ccccc1)SCC2)Nc1ccc(-c2cccnc2)cc1 | 0.45 | 

Row | SMILES | EC50 [1] [nM] | also measured
22 | Cc1ccc2nc(NC(=O)CNC(=O)c3nn(-c4ccccc4)c(=O)c4ccccc34)sc2c1 | 35 | 
23 | CC(=O)c1ccc(NC(=O)CSc2nc3c(c(=O)n2-c2ccccc2)SCC3)cc1 | > 1000 | 
24 | O=C(CSc1nc2c(c(=O)n1-c1ccc(F)cc1)SCC2)Nc1nc2ccc(C(F)(F)F)cc2s1 | 100 | 
25 | O=C(CSc1nc2c(c(=O)n1-c1ccccc1)SCC2)Nc1ncc(-c2ccccc2)cn1 | 15 | 
26 | O=C(CSc1nc2c(c(=O)n1-c1ccccc1)SCC2)Nc1ncc(-c2ccco2)cn1 | 3.5 | 
27 | O=C(CNC(=O)c1nn(-c2ccc(F)cc2)c(=O)c2ccccc12)Nc1nc2ccc(Cl)cc2s1 | 25 | 
28 | O=C(CSc1nc2c(c(=O)n1-c1ccccc1)SCC2)Nc1ccc(-c2ccccc2)nc1 | 0.3 | 
29 | Cc1ccc2nc(NC(=O)CSc3nc4c(c(=O)n3-c3ccccc3)SCC4)sc2c1 | 30 | 
30 | Cc1ccc2nc(NC(=O)CSc3nc4c(c(=O)n3-c3ccc(F)cc3)SCC4)sc2c1 | 40 | 
31 | O=C(CSc1nc2c(c(=O)n1-c1ccccc1)SCC2)Nc1ccc(-c2ccccn2)cc1 | 4 | 
32 | COc1ccc(-n2c(SCC(=O)Nc3nc4ccc(OC)cc4s3)nc3c(c2=O)SCC3)cc1 | 120 | 
33 | COc1ccc2nc(NC(=O)CNC(=O)c3ccc(=O)n(-c4ccccc4)c3)sc2c1 | > 25000 | 
34 | O=C(CSc1nc2c(c(=O)n1-c1ccccc1)SCC2)Nc1ncc(-c2ccccc2)s1 | 55 | 
35 | O=C(CNC(=O)c1nn(-c2ccccc2)c(=O)c2ccccc12)Nc1nc2ccccc2s1 | 2600 | 
36 | O=C(CSc1nc2c(c(=O)n1-c1ccccc1)SCC2)Nc1ccc(-c2ccoc2)cn1 | 1.5 | inhibition (Danio rerio [2]): inactive
37 | COc1ccc(-n2nc(C(=O)NCC(=O)Nc3nc4ccc(Cl)cc4s3)c3ccccc3c2=O)cc1 | 15 | 
38 | O=C(CSc1nc2c(c(=O)n1-c1ccccc1)SCC2)Nc1nc(-c2ccccc2)cs1 | 350 | 
39 | O=C(CSc1nc2c(c(=O)n1-c1ccccc1)SCC2)Nc1ccc(-c2ccncc2)cc1 | 3 | 
40 | CCOc1ccc(NC(=O)CSc2nc3c(c(=O)n2-c2ccccc2)SCC3)cc1 | 1000 | 
41 | CCOC(=O)c1ccc2nc(NC(=O)CNC(=O)c3nn(-c4ccccc4)c(=O)c4ccccc34)sc2c1 | > 25000 | 
42 | O=C(CSc1nc2c(c(=O)n1-c1ccccc1)SCC2)Nc1ccc(-c2ccccc2)cn1 | 0.5 | inhibition [3]: Active; inhibition (Danio rerio [2]): Active; inhibition (Danio rerio [4]): Active; half-life at 2 µM [5]: 26 min; half-life at 2 µM [6]: 190 min; half-life at 2 µM [7]: 2 min; inhibition [8]: Active

Row | SMILES | EC50 [1] [nM] | also measured
43 | COc1ccccc1-n1c(SCC(=O)Nc2nc3ccc(Cl)cc3s2)nc2c(c1=O)SCC2 | 50 | 
44 | CCOC(=O)c1ccc(NC(=O)CSc2nc3c(c(=O)n2-c2ccccc2)SCC3)cc1 | 300 | 
45 | O=C(CNC(=O)c1nn(-c2ccccc2)c(=O)c2ccccc12)Nc1nccs1 | > 25000 | 
46 | O=C(CSc1nc2c(c(=O)n1-c1ccccc1)SCC2)Nc1ccc(-c2cccs2)cn1 | 0.3 | inhibition (Danio rerio [2]): Active
47 | COc1ccc(-n2nc(C(=O)NCC(=O)Nc3nc4ccc(OC)cc4s3)c3ccccc3c2=O)cc1 | 60 | 
48 | O=C(CSc1nc2c(c(=O)n1-c1ccc(F)cc1)SCC2)Nc1nc2ccc(Cl)cc2s1 | 175 | 
49 | COc1ccc(-n2c(SCC(=O)Nc3nc4ccc(C(F)(F)F)cc4s3)nc3c(c2=O)SCC3)cc1 | 100 | 
50 | O=C(CSc1nc2c(c(=O)n1-c1ccccc1)SCC2)Nc1ccc(-c2cccnc2)cn1 | 1 | 
51 | O=C(CSc1nc2c(c(=O)n1-c1ccccc1)SCC2)Nc1nc2ccc(Cl)cc2s1 | 40 | 
52 | COc1ccc2nc(NC(=O)CNC(=O)c3nn(-c4ccc(F)cc4)c(=O)c4ccccc34)sc2c1 | 90 | 
53 | O=C(CNC(=O)c1nn(-c2ccc(F)cc2)c(=O)c2ccccc12)Nc1nc2ccccc2s1 | > 25000 | 
54 | O=C(CNC(=O)c1nn(-c2ccccc2)c(=O)c2ccccc12)Nc1nc2ccc(C(F)(F)F)cc2s1 | 110 | 
55 | O=C(CSc1nc2c(c(=O)n1-c1ccccc1)SCC2)Nc1ccc(-c2ccco2)cn1 | 3.5 | 
56 | COc1ccccc1-n1c(SCC(=O)Nc2nc3ccc(C(F)(F)F)cc3s2)nc2c(c1=O)SCC2 | 30 | 
57 | O=C(CSc1nc2c(c(=O)n1-c1ccccc1)SCC2)Nc1cccc(-c2ccccc2)c1 | > 5000 | 
58 | COc1ccc2nc(NC(=O)CSc3nc4c(c(=O)n3-c3ccccc3)SCC4)sc2c1 | 40 | 
59 | O=C(CNC(=O)c1nn(-c2ccccc2)c(=O)c2ccccc12)Nc1nc2ccc(Cl)cc2s1 | 30 | 
60 | Cc1ccc2nc(NC(=O)CNC(=O)c3nn(-c4ccc(F)cc4)c(=O)c4ccccc34)sc2c1 | 100 | 
61 | O=C(CNC(=O)c1nn(-c2ccccc2)c(=O)c2ccccc12)Nc1nc2ccc([N+](=O)[O-])cc2s1 | 240 | 
62 | O=C(CNC(=O)c1nn(-c2ccccc2)c(=O)c2ccccc12)Nc1nc2ccc(F)cc2s1 | 470 | 
63 | COc1ccccc1-n1nc(C(=O)NCC(=O)Nc2nc3ccccc3s2)c2ccccc2c1=O | 10000 | 

Source: ChEMBL document CHEMBL2321875 (J Med Chem, 2013)
